Screens: PubChem BioAssay, several laboratories
Only some compounds are listed: those with a hit (about 1% of all), similar ones and a draw of the others.
DDE Tn7 FP inh = DD(E)-Tn7 binding inhibition, primary FP screen; FP displacement of FITC-Tn7 peptide from fibrin DD(E); 0% = median of compound wells per plate; inhibition, % at 8.3 µM; hit rate 0.13% among 370,000; AID 720508;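 active = inhibition above the mean of compounds falling within the control limits plus 3 SD of them, cut at about 14% in these data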;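 note: 0% = plate median of compound wells and 100% = 10 µM Aha-Tn7 peptide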
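Assay system: human fibrin DD(E). Input: DD(E) 2 µM final. Medium: Tris buffer with calcium and detergent, pH 7.8. Compound dosing: single point at 8.3 µM. Timing: 10 min plus 3 h, room temperature. Technique: fluorescence polarization of the labelled Tn7 tracer. Read-out: percent inhibition. Replicates: singlicate testing.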
PKA-R1A activ = activates the PKA-R1A holoenzyme complex. P00514+P68181. PKA-R1A dissociation, Cy5-IP20 fluorescence polarization; scaled: DMSO 0%, 113 µM cGMP 100%. activation, % at 11.4 µM. hit rate 0.083% among 340,000. AID 504707;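 active = percent activation above the mean of all tested compounds plus 3 SD, cut at about 19% in these data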;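 note: higher means more PKAc released from R1A so a rise in polarization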
DDE Tn6 FP inh = disrupts Tn6 cyclic peptide binding to fibrin D-Dimer-E complex. hit rate 0.21% among 370,000. inhibition, % at 8.3 µM. Fibrin DD(E) TRITC-Tn6 fluorescence polarization displacement;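 active = inhibition above a per-campaign cutoff: mean of compounds within control limits plus 3 SD, cut at about 15% in these data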;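 note: 0% = median of all compound wells on the plate and 100% = blocking peptide control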
Neddylation inh = inhibitors of human cullin neddylation. inhibition, % at 25 µM. P61081+Q13564. hit rate 0.58% among 360,000. AID 651699. TR-FRET cullin neddylation, biochemical; in the data active = inhibition above about 36%
PKA-R2B act = activates the human PKA-R2B holoenzyme complex | P22694+P31323 | PKA-R2B holoenzyme dissociation, Cy5-IP20 fluorescence polarization; R2B truncated from residue 108, S112A mutant; 0% DMSO only, 100% 113 µM cGMP | activation, % at 11.4 µM | hit rate 0.079% among 340,000 | AID 504700;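 active = activation above a cutoff set at the mean over all compounds plus 3 SD, cut at about 18% in these data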;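 note: higher means more holoenzyme dissociation and a rise in polarization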
Target sequence (P31323 whole entry, looked up, other chains not shown, the tested form may be a part): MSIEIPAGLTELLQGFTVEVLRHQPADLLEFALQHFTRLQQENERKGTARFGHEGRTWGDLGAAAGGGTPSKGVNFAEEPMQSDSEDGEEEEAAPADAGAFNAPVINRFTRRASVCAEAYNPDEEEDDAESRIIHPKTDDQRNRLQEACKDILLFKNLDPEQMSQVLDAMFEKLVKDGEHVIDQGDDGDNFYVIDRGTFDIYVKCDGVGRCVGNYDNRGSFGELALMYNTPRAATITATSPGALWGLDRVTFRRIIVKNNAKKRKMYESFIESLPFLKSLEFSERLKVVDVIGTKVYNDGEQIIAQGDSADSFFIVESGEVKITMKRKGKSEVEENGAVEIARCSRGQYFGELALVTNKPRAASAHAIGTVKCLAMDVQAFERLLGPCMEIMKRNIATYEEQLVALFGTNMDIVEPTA
Neddyl inh conf = confirmation of human cullin neddylation inhibitors | shares compounds with Neddylation inh | TR-FRET cullin neddylation biochemical assay | calls only at 25 µM | hit rate 13% among 1,800; in the data active = inhibition above about 40%;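 note: neddylation substrate is the cullin 1 ring ligase complex with SKP2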
* hit, by the source's call; i = inactive; / = no result shown; + = active, no number.

SMILES | DDE Tn7 FP inh | PKA-R1A activ | DDE Tn6 FP inh | Neddylation inh | PKA-R2B act | others
COc1cc(-c2cc(C(=O)N3CCCCCC3)c3ccccc3n2)cc(OC)c1OC | 0 | -10 | 1 | 50* | -2
Cc1cccc(C(=O)Oc2ccc(/C=N/NC(=O)c3ccncc3)cc2)c1 | 5 | -7 | -9 | 40* | -1 | Neddyl inh conf=i
Cc1[nH]c2ccccc2c1CC(=O)Nc1ccc(Nc2cccnc2)c(-c2ccc(C(C)(C)C)cc2)c1 | 8 | / | -3 | / | /
N#CC1=C(N)Nc2nc3ccccc3n2C1c1ccc(Cl)cc1 (stereo unspecified) | -6 | 7 | -5 | 43* | 3 | Neddyl inh conf=i
Cc1ccc(Cn2cc(CN3[C@H](CC(C)C)COc4cc(Br)ccc4S3(=O)=O)nn2)cc1 | -6 | / | 6 | / | /
Oc1ccc(Nc2ncnc3c2oc2ccccc23)cc1 | 1 | 0 | -2 | 14 | 2
CC1=C/C(=C(/c2ccc(O)c(C)c2)c2ccccc2S(=O)(=O)O)C=CC1=O | 5 | -11 | -3 | -79 | 0
Nc1nc2c(nc(N3CCCCC3)n2[C@@H]2O[C@H](CO)[C@@H](O)[C@H]2O)c(=O)[nH]1 | -3 | -10 | 3 | -1 | 3
NC(=O)COC(=O)c1ccccc1Nc1ccc(SC(F)F)cc1 | -9 | -2 | -2 | 41* | -13 | Neddyl inh conf=i
CC(=O)Nc1nc2ncccn2c1-c1ccc(C)cc1 | -2 | / | -2 | / | /
COC(=O)[C@]12C[C@H](CC(=O)N3CCCC3)C(=O)N(Cc3cccc4ccccc34)C1=C[C@H](C(C)(C)C)O[C@@H]2C | -8 | / | -10 | / | /
CCCC1CCC2(CC1)CCC2OC(=S)Nc1ccccc1OC (stereo unspecified) | 7 | / | 13 | / | /
CC1(C)Oc2ccc3ccc(=O)oc3c2/C(=C/O)C1=O | 1 | 8 | -1 | 44* | -3 | Neddyl inh conf=i
CCCC(c1nnnn1CC(=O)OCC)N(Cc1cc2ccc(C)cc2[nH]c1=O)C1CCCC1 (stereo unspecified) | -4 | 2 | 0 | 19 | -3
CC(C)(C)OC(=O)NCc1cc2c(cc1/C=C/S(=O)(=O)NCc1ccc(F)cc1)OCO2 | 3 | / | 7 | / | /
CCN(CC)C(=O)[C@H]1C[C@@H]2[C@H](C[C@@H](c3ccccc3)[C@H]1C)N(c1ccc(F)cc1)C(=O)N2CCCOc1ccccc1 | -7 | / | 8 | / | /
Cc1nc2c(C(=O)N3CCCC3)cnn2c(C)c1Cc1c(F)cccc1Cl | -1 | -9 | 5 | / | 0
COc1cccc(/C=N/Nc2ncnc3c2[nH]c2ccc(C)cc23)c1OC | -1 | 1 | 4 | 81* | -3 | Neddyl inh conf=i
CCN(CC)c1ccc2c(O)cc(=O)oc2c1 | 2 | -9 | 4 | 41* | -6 | Neddyl inh conf=i
O=C(CSc1nnc(-c2cccnc2)n1Cc1ccco1)Nc1ccc(Cl)cc1 | 2 | / | 7 | / | /
Cc1c(C)c2ccc(OC(C)C(=O)NCCN3CCOCC3)c(C)c2oc1=O (stereo unspecified) | -2 | 12 | -4 | 52* | -4 | Neddyl inh conf=i
COc1ccc(C(=O)OC(C)CN2CCOCC2)cc1 (stereo unspecified) | -1 | -21 | -5 | -4 | -9
Cc1cc(C)c2c(N)c(C(=O)c3ccccc3)sc2n1 | 0 | / | -5 | 45* | / | Neddyl inh conf=+
CN(C)C(=O)c1c(-c2ccccc2)oc2ccc(O)cc12 | -2 | 6 | 7 | 45* | 3 | Neddyl inh conf=i
N#Cc1nc(-c2ccccc2)oc1N1CCCCC1 | / | -11 | / | / | 5
SMILES | DDE Tn7 FP inh | PKA-R1A activ | DDE Tn6 FP inh | Neddylation inh | PKA-R2B act | others
CCSC1=C(C#N)C(c2ccc3c(c2)OCO3)C2=C(CCCC2=O)N1 (stereo unspecified) | 5 | 1 | -5 | 4 | 3
FC(F)C(F)(F)Oc1cccc(Nc2nccn3c(-c4cccc5ccccc45)cnc23)c1 | 1 | / | -3 | 47* | / | Neddyl inh conf=i
Cc1[nH]c2c(ccc3cccnc32)c1C | 3 | 4 | 8 | 37 | -5
COC(=O)c1cc2c(c3c4cc(C)ccc4n(S(=O)(=O)c4ccc(C)cc4)c13)C(=O)N(Cc1ccc(C(F)(F)F)cc1)C2 | 4 | / | 8 | / | /
N#Cc1nc(-c2ccco2)oc1N1CCc2ccccc2C1 | -2 | 7 | -4 | 45* | 5 | Neddyl inh conf=i
CC1(C)CC(=O)C=C(c2ccccc2F)C1=O | -14 | / | 5 | / | /
COC(=O)[C@H]1[C@@H](O)[C@@]2(O)c3c(OC)cc(OC)cc3O[C@@]2(c2ccc(OC)cc2)[C@@H]1c1ccc(F)cc1 | 0 | / | 3 | / | /
CCCNC(=O)N1CC[C@H]2[C@@H]1c1cc(-c3ccc(F)cc3)ccc1N(C)[C@H]2CO | -1 | / | 0 | / | /
O=C(Nc1cc2c3c(c1)C1CCCC1CN3CC1CCCC21)c1ccccc1 (stereo unspecified) | 1 | -5 | -4 | 51* | -6 | Neddyl inh conf=i
OCC1OC(n2cnc3c(NCc4ccccc4O)ncnc32)C(O)C1O (stereo unspecified) | 8 | 5 | 4 | 61* | -11
CC1=NN(c2nc(-c3ccc(F)cc3)cs2)C(=O)C1 | / | -6 | / | -9 | 2
Cc1ccc(S(=O)(=O)N(C)[C@H]2C[C@H]3c4[nH]c5c(-c6ccccc6)cccc5c4CCN3C(=O)[C@H]2[C@H](C)O)cc1 | 3 | / | 5 | / | /
COc1cc(CNc2ccc(N3CCOCC3)c(C(=O)O)c2)ccc1OCC(N)=O | 0 | 0 | -12 | 42* | -12 | Neddyl inh conf=i
COc1ccc(C(=O)OCC(=O)c2ccc(C3CCCCC3)cc2)cc1 | 0 | 4 | 5 | -20 | -4
COc1ccc(/C=N/Nc2nc(-c3cccnc3)nc3ccccc23)c(OC)c1 | -2 | -26 | 3 | 41* | -8 | Neddyl inh conf=+
CCOc1ccc(CCNC(=O)c2cc3sccc3n2Cc2cccc(C)c2)cc1OCC | 7 | / | -6 | / | /
Cc1cccn2c(=O)c3cc(C(=O)N4CCCC(C)C4)sc3nc12 (stereo unspecified) | 3 | -2 | -8 | 54* | -3 | Neddyl inh conf=i
C[C@H]1Cn2nncc2Cn2c3ccccc3c(=O)n21 | -14 | / | 2 | / | /
Cc1ccc2nc(CSc3nc(C)cc(C)c3C#N)[nH]c2c1 | 4 | 3 | 5 | 48* | 12
Cc1nn(C)cc1CN(C)C(=O)c1cc2nc(-c3ccco3)cc(C(F)(F)F)n2n1 | 0 | -19 | 7 | 43* | -5 | Neddyl inh conf=+
C[C@@H]1Cc2cc(O)cc(O)c2C(=O)O1 | 11 | / | 8 | / | /
COc1cc(/C=N/NC(=O)c2ccc(CSc3nc4ccccc4[nH]3)cc2)cc(OC)c1OC | -4 | -11 | -9 | 49* | 2 | Neddyl inh conf=+
CN1CCCCC(NC(=O)c2ccc(F)c(F)c2)C1=O (stereo unspecified) | -2 | / | -6 | / | /
O=C(NCCCC1CCCC1)C1CCC(=O)N(Cc2cccc(F)c2)C1 (stereo unspecified) | 9 | -11 | -2 | -8 | -7
COCC(=O)NCCc1ccc(S(N)(=O)=O)cc1 | -4 | 2 | -3 | 6 | 0
